This is an account of results in paper PMC8317200 (Journal of medicinal chemistry, 2020).

A word on the koff: it is the rate constant with which the complex falls apart. The term kon denotes the second-order rate constant of association. The Kd is the equilibrium constant for the complex coming apart. High values mean lower affinity, low ones higher affinity.

Residues, ends and D or L forms follow the SMILES beside them. *: point of attachment. Adamantane1carbonyl = O=C(C12CC3CC(CC(C3)C1)C2)*; Fmoc = O=C(OCC1c2ccccc2-c2ccccc21)*; OtBu = CC(C)(C)O*; OAll = C=CCO*; OPr = CCCO*

The labels stand for the following.
B1: fibroblast growth factor 14 (FGF14), aa 64–252 (domain or fragment, human, UniProt Q92915-2 64-252, looked up)
chain: KNKNPTDPQLKGIVTRLYCRQGYYLQMHPDGALDGTKDDSTNSTLFNLIPVGLRVVAIQGVKTGLYIAMNGEGYLYPSELFTPECKFKESVFENYYVIYSSMLYRQQESGRAWFLGLNKEGQAMKGNRVKKTKPAAHFLPKPLEVAMYREPSLHDVGETVPKPGVTPSKSTSASAIMNGGKPVNKSKTT
B3: Nav1.6 C-terminal tail, aa 1767–1912 (domain or fragment, human, UniProt Q9UQD0-1 1767-1912, looked up)
chain: ENFSVATEESADPLSEDDFETFYEIWEKFDPDATQFIEYCKLADFADALEHPLRVPKPNTIELIAMDLPMVSGDRIHCLDILFAFTKRVLGDSGELDILRQQMEERFVASNPSKVSYEPITTTLRRKQEEVSAVVLQRAYRGHLAR

One experiment deals with T1, FGF14 (Homo sapiens, UniProt Q92915).
T1 sequence (Q92915 64-252 isoform Q92915-2): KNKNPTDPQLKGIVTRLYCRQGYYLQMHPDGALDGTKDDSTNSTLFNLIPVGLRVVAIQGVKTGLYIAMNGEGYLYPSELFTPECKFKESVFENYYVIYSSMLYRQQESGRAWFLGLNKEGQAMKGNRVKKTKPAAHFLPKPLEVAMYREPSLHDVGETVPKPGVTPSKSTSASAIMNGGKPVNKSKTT
As to the kind of experiment: Surface plasmon resonance. The experiment is classed as binding. The settings on record: for koff: read-out: koff FGF14; for kon: read-out: kon FGF14. (In general: Surface plasmon resonance follows binding to a sensor surface in real time, without labels.)

For a further experiment, the target named is Nav1.6 C-terminal tail (Homo sapiens, UniProt Q9UQD0). As to the kind of experiment: Surface plasmon resonance. Format: binding. The settings on record: for koff: read-out: koff Nav1.6 C-terminal tail; for kon: read-out: kon Nav1.6 C-terminal tail.
The target of experiment [1] is human Nav1.6 (HEK-Nav1.6) channels (Homo sapiens, UniProt Q9UQD0). The experiment is classed as cell-based. Particulars: 30 μM; absence of FGF14. An outline of the steps: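 HEK293 cells stably expressing human Nav1.6 were kept under 500 μg/mL G418 with no FGF14 transfection. They were washed and re-plated at very low density onto glass coverslips, and the test compound was applied at 30 μM. Whole-cell patch clamp used extracellular solution (mM): 140 NaCl, 3 KCl, 1 MgCl2, 1 CaCl2, 10 HEPES, 10 glucose.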

The next experiment addresses T2, FGF14:Nav1.6 complex (Homo sapiens, UniProt Q92915).
T2 sequence (Q92915 1-252 isoform Q92915-2): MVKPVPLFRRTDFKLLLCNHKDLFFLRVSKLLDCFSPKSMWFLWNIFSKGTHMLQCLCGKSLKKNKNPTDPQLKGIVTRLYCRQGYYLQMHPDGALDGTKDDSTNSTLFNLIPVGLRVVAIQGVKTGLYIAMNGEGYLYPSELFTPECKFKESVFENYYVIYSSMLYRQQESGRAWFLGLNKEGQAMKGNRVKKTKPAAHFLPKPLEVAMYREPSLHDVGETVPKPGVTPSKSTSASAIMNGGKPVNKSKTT
As to the kind of experiment: Split-luciferase complementation assay. Format: cell-based. The settings on record: 50 μM screening.

A further experiment has as its target Nav1.1 channels (Homo sapiens, UniProt P35498). As to the kind of experiment: Whole-cell patch-clamp electrophysiology in HEK-Nav1.1 cells. Format: cell-based. A general note: Patch clamp records ionic current or voltage across a cell membrane.
In another experiment the target is Nav1.2 channels (Homo sapiens, UniProt Q99250). As to the kind of experiment: Whole-cell patch-clamp electrophysiology in HEK-Nav1.2 cells. The experiment is classed as cell-based.
For experiment [2], the target named is B3. As to the kind of experiment: SPR.
In a further experiment the target is FGF14:Nav1.6 (Homo sapiens, UniProt Q92915+Q9UQD0). As to the kind of experiment: SPR of FGF14 binding to Nav1.6 C-terminal tail, alone or in complex with 21a. The settings on record: FGF14 alone. An outline of the steps: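 Recombinant human Nav1.6 C-terminal tail (aa 1763–1976, His-tagged, E. coli-expressed, purified by column chromatography) amine-coupled to a CM5 chip (934 RU). FGF14 at 15.6–1500 nM, complexed with 2.1% DMSO alone, was flowed over the chip at 25 °C and 50 μL/min. Injection 120 s, dissociation 150 s, then regeneration (600 mM NaCl, 5% DMSO). kon and koff came from a Langmuir 1:1 fit.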

The target of experiment [3] is B1. As to the kind of experiment: SPR.

Sequence of Nav1.2 channels (Q99250 whole entry): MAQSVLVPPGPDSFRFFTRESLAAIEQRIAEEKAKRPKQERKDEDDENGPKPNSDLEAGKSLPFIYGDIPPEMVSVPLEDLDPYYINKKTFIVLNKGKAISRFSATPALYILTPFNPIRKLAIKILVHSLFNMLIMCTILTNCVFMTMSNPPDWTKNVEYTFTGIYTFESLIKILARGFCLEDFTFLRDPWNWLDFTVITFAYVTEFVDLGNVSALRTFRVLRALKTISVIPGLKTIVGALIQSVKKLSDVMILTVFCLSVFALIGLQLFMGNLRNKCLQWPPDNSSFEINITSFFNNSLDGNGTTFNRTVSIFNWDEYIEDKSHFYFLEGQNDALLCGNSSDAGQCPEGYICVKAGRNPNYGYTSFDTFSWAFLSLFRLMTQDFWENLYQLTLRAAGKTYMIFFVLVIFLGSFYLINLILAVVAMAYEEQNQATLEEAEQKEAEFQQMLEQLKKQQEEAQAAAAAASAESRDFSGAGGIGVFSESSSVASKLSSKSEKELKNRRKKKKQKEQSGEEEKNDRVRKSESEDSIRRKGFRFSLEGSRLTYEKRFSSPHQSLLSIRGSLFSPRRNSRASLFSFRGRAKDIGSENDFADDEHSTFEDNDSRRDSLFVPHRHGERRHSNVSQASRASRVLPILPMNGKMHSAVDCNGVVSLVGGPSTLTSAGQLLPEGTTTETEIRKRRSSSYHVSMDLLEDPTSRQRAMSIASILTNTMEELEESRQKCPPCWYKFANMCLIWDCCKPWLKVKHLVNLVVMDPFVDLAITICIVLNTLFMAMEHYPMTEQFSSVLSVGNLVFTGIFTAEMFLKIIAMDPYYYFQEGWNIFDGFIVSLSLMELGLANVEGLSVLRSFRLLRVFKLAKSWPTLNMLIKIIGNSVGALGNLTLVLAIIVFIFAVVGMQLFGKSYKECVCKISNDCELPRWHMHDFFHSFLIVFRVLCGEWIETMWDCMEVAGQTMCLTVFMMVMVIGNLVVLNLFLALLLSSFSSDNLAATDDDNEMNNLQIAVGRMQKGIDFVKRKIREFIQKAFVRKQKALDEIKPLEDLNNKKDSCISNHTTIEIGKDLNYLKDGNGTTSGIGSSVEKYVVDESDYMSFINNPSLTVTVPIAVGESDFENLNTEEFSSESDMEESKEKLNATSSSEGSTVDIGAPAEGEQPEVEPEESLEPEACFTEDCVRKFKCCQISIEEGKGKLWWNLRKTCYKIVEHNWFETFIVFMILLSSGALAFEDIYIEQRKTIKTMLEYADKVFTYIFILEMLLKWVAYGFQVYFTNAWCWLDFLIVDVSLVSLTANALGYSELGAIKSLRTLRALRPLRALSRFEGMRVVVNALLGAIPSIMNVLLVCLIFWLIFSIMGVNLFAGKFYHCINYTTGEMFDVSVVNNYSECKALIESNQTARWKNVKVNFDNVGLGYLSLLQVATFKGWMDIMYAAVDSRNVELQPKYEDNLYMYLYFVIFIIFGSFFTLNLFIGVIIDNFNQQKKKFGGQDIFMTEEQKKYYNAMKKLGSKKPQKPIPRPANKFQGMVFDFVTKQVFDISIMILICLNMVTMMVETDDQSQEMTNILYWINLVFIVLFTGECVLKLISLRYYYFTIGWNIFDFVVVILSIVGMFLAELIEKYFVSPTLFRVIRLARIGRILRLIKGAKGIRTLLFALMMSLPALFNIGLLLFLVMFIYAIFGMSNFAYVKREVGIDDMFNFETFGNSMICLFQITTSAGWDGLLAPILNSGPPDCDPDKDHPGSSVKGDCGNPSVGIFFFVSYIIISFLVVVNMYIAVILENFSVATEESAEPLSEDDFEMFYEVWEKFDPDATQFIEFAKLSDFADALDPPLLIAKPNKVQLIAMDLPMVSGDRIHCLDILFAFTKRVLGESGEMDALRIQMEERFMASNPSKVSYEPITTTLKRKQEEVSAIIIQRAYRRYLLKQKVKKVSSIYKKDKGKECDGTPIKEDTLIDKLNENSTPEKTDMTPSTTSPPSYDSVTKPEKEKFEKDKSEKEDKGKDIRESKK
Sequence of human Nav1.6 (HEK-Nav1.6) channels (Q9UQD0 whole entry): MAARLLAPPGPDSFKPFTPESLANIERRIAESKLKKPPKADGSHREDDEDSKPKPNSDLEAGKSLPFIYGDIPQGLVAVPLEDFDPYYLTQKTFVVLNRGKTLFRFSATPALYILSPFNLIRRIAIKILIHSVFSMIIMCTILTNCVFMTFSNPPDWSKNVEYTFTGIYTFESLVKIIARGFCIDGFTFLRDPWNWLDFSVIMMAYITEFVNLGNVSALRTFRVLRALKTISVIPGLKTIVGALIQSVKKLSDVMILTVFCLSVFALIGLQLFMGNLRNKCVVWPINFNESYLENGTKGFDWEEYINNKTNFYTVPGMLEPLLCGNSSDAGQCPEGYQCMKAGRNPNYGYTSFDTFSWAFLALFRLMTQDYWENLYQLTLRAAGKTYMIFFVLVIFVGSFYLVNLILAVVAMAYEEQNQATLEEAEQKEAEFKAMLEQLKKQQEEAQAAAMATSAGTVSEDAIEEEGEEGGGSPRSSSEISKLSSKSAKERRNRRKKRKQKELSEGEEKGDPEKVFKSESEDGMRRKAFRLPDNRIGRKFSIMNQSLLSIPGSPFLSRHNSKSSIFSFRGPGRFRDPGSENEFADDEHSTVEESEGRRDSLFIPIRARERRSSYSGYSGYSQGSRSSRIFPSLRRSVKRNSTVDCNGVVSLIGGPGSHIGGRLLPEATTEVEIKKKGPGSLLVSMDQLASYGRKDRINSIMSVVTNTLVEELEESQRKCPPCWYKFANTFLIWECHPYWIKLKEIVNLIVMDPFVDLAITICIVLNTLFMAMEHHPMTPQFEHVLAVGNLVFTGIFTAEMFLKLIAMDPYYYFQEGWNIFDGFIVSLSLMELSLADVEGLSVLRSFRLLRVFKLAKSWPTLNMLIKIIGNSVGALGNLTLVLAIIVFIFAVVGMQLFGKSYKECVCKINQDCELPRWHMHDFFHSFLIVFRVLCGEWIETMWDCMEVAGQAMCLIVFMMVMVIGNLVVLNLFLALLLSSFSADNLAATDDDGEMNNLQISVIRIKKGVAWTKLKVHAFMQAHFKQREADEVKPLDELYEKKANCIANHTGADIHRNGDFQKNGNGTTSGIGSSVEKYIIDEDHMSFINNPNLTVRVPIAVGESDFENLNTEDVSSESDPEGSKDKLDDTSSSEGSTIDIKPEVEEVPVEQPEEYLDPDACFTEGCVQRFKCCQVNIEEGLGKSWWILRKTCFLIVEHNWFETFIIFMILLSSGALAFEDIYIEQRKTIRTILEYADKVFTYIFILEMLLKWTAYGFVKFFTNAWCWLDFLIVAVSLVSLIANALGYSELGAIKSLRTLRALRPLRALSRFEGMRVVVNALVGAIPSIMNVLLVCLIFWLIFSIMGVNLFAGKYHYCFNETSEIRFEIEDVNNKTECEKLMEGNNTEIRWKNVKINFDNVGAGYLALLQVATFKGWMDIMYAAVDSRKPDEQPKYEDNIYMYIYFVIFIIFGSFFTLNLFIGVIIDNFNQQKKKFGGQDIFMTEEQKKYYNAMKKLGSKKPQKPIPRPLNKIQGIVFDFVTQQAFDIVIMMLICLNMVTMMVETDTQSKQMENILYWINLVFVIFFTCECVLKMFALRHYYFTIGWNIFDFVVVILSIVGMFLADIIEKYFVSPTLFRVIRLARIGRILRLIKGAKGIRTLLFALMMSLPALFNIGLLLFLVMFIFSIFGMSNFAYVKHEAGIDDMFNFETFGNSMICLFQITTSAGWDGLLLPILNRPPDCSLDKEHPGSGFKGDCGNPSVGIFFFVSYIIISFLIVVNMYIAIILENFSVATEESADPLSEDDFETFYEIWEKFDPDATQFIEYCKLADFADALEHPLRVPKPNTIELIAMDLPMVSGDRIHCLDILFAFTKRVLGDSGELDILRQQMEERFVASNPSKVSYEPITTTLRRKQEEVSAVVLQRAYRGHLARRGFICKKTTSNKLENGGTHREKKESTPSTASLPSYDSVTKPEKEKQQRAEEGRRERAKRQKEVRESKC

With `CCOC(=O)[C@@H](NC(=O)[C@H](CCC(=O)OC(C)(C)C)NC(=O)[C@H](CC(C)C)NC(=O)[C@@H]1CCCN1C(=O)C12CC3CC(CC(C3)C1)C2)C(C)C` [Compound 23f, tert-Butyl (4S)-4-((2S)-2-((2S)-1-((1R,3R)-adamantane-1-carbonyl)pyrrolidine-2-carboxamido)-4-methylpentanamido)-5-(((S)-1-ethoxy-3-methyl-1-oxobutan-2-yl)amino)-5-oxopentanoate] (Adamantane1carbonyl-PLE(OtBu)V-OEt), at FGF14, the koff worked out at 0.0205 s⁻¹ and the kon worked out at 217 M⁻¹ s⁻¹. For the same molecule, at Nav1.6 C-terminal tail, the “Binding to Nav1.6 C-terminal tail by SPR (in words)” value was “appreciable binding”, the off-rate (koff) is 0.0122 s⁻¹ and the kon is 2640 M⁻¹ s⁻¹.
The corresponding values for `CCCOC(=O)[C@@H](NC(=O)[C@H](CCC(=O)OC(C)(C)C)NC(=O)[C@H](CC(C)C)NC(=O)[C@@H]1CCCN1C(=O)C12CC3CC(CC(C3)C1)C2)C(C)C` [Compound 23g, tert-Butyl (4S)-4-((2S)-2-((2S)-1-((1R,3R)-adamantane-1-carbonyl)pyrrolidine-2-carboxamido)-4-methylpentanamido)-5-(((S)-3-methyl-1-oxo-1-propoxybutan-2-yl)amino)-5-oxopentanoate] (Adamantane1carbonyl-PLE(OtBu)V-OPr) are 0.0204 s⁻¹, 289 M⁻¹ s⁻¹, “appreciable binding”, 0.0492 s⁻¹ and 340 M⁻¹ s⁻¹.
Turning to `C=CCOC(=O)[C@@H](NC(=O)[C@H](CCC(=O)OC(C)(C)C)NC(=O)[C@H](CC(C)C)NC(=O)[C@@H]1CCCN1C(=O)C12CC3CC(CC(C3)C1)C2)C(C)C` [Compound 23a, tert-Butyl (S)-4-((S)-2-((S)-1-((3S,5S,7S)-adamantane-1-carbonyl)pyrrolidine-2-carboxamido)-4-methylpentanamido)-5-(((S)-1-(allyloxy)-3-methyl-1-oxobutan-2-yl)amino)-5-oxopentanoate] (Adamantane1carbonyl-PLE(OtBu)V-OAll), at FGF14, the off-rate (koff) stood at 0.00932 s⁻¹ and the kon worked out at 17900 M⁻¹ s⁻¹. The “Effect on Nav1.6-mediated currents” value in [1] was “unaffected”.
`COC(=O)[C@@H](NC(=O)[C@H](CCC(=O)OC(C)(C)C)NC(=O)[C@H](CC(C)C)NC(=O)[C@@H]1CCCN1C(=O)OCC1c2ccccc2-c2ccccc21)C(C)C` [Compound 21b, (9H-Fluoren-9-yl)methyl (S)-2-(((S)-1-(((S)-5-(tert-butoxy)-1-(((S)-1-methoxy-3-methyl-1-oxobutan-2-yl)amino)-1,5-dioxopentan-2-yl)amino)-4-methyl-1-oxopentan-2-yl)carbamoyl)pyrrolidine-1-carboxylate] (Fmoc-PLE(OtBu)V-OMe): the “Inhibitory activity against FGF14:Nav1.6 complex assembly (in words)” value at FGF14:Nav1.6 complex is listed as “markedly reduced inhibitory activity”.
As to `COC(=O)[C@@H](NC(=O)[C@H](CCC(=O)OC(C)(C)C)NC(=O)[C@H](CC(C)C)NC(=O)[C@@H]1CCCN1C(=O)C12CC3CC(CC(C3)C1)C2)C(C)C` [Compound 21a, tert-Butyl (S)-4-((S)-2-((S)-1-((3S,5S,7S)-adamantane-1-carbonyl)pyrrolidine-2-carboxamido)-4-methylpentanamido)-5-(((S)-1-methoxy-3-methyl-1-oxobutan-2-yl)amino)-5-oxopentanoate] (Adamantane1carbonyl-PLE(OtBu)V-OMe), at Nav1.1 channels, the “Changes in the kinetic properties of Nav1.1 channels” value is “no changes”. On FGF14, the koff turned out to be 0.00933 s⁻¹ and the kon stood at 4660 M⁻¹ s⁻¹. For the same molecule, on Nav1.6 C-terminal tail, the “Binding to Nav1.6 C-terminal tail by SPR (in words)” value is “appreciable binding”, the koff is 0.00357 s⁻¹ and the kon was determined as 62300 M⁻¹ s⁻¹. Further, the “Changes in the kinetic properties of Nav1.2 channels” value on Nav1.2 channels is recorded as “no changes”.
On to B1, for which the “KD with 10 μM 21a” value in experiment [2] was determined as 1420 ± 135 nM.

B2: FGF14: purified recombinant human fibroblast growth factor 14 protein flown over Nav1.6 C-terminal tail in SPR (protein)
chain: KNKNPTDPQLKGIVTRLYCRQGYYLQMHPDGALDGTKDDSTNSTLFNLIPVGLRVVAIQGVKTGLYIAMNGEGYLYPSELFTPECKFKESVFENYYVIYSSMLYRQQESGRAWFLGLNKEGQAMKGNRVKKTKPAAHFLPKPLEVAMYREPSLHDVGETVPKPGVTPSKSTSASAIMNGGKPVNKSKTT
modifications: left off: His6, N-terminal, state not stated
As for B2, in the experiment with FGF14:Nav1.6, the “koff of FGF14 binding to Nav1.6 C-terminal tail” value was 0.00171 ± 1.02e-05 s⁻¹ and the “kon of FGF14 binding to Nav1.6 C-terminal tail” value amounted to 21800 ± 160 M⁻¹ s⁻¹.
In experiment [3], B3 returned a Kd of 228 ± 57.5 nM, a koff of 0.00171 s⁻¹ and a kon of 21800 M⁻¹ s⁻¹.
